How the values were obtained:
[1] = biological target: T1, Serotonin 3 (5-HT3) receptor (Rattus norvegicus, UniProt P35563+Q9JJ16); assay: Binding affinity against 5-hydroxytryptamine 3 (5-HT3) receptor in rat brain cortical membranes using radioligand [3H]quipazine; format: cell membranes
T1 sequence (P35563 whole entry): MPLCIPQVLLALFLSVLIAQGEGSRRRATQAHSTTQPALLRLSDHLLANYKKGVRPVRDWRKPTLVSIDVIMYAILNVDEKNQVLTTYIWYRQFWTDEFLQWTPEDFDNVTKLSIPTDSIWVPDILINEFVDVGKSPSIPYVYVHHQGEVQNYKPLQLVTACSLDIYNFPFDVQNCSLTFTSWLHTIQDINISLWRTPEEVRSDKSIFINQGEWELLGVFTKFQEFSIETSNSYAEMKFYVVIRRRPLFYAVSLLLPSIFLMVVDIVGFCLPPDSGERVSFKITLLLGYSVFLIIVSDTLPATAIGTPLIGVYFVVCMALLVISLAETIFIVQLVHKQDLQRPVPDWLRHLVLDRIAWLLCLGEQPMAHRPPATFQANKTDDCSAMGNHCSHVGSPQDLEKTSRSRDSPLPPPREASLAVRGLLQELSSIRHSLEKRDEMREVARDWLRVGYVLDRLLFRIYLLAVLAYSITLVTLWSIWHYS
T1 sequence (Q9JJ16 whole entry): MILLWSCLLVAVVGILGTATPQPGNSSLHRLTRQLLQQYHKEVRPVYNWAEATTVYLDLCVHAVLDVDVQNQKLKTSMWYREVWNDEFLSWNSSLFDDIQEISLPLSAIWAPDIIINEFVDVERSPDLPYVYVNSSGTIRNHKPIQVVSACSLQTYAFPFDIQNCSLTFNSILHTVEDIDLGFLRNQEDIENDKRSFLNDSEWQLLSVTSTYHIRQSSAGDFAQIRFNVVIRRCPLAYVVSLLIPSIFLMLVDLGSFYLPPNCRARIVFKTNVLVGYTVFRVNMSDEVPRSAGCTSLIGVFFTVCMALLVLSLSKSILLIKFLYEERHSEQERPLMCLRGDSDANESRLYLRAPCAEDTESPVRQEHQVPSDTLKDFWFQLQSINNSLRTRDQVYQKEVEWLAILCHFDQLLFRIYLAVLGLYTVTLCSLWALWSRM
Outline: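 Rat cerebral cortex membranes, washed in 50 mM Tris pH 7.4, incubated 45 min at 25 °C in Tris-Krebs buffer pH 7.4 with 0.3–0.7 nM [3H]quipazine plus 0.1 μM paroxetine. Ten test concentrations from 1e-12 to 1e-4 M. Nonspecific binding defined with 1.0 μM racemic zacopride. Filtration, scintillation counting, IC50 by iterative fit, Ki by Cheng-Prusoff. Means of ≥3 determinations, or of two.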

Canis familiaris [2] = assay: Inhibition of emesis induced by peroral administration of cisplatin in 6 dogs at 0.03 mg/kg (p<0.01); format: functional, Canis lupus familiaris; conditions: route oral
Canis familiaris [3] = assay: Inhibition of emesis induced by peroral administration of cisplatin in 6 dogs at 0.1 mg/kg (p<0.01); format: functional, Canis lupus familiaris; conditions: route oral
Canis familiaris [4] = assay: Inhibition of emesis induced by intravenous administration of cisplatin in 6 dogs at 0.001 mg/kg (p<0.05); format: functional, Canis lupus familiaris
Canis familiaris [5] = assay: Inhibition of emesis induced by intravenous administration of cisplatin in 6 dogs at 0.003 mg/kg (p<0.01); format: functional, Canis lupus familiaris
Canis familiaris [6] = assay: Inhibition of emesis induced by intravenous administration of cisplatin in 6 dogs at 0.03 mg/kg (p<0.01); format: functional, Canis lupus familiaris
Canis familiaris [7] = assay: Inhibition of emesis induced by peroral administration of cisplatin in 6 dogs at 0.001 mg/kg; format: functional, Canis lupus familiaris; conditions: route oral
Canis familiaris [8] = assay: Inhibition of emesis induced by peroral administration of cisplatin in 6 dogs at 0.003 mg/kg; format: functional, Canis lupus familiaris; conditions: route oral
Canis familiaris [9] = assay: Inhibition of emesis induced by peroral administration of cisplatin in 6 dogs at 0.01 mg/kg (p<0.01); format: functional, Canis lupus familiaris; conditions: route oral
Mustela putorius furo [10] = assay: Inhibition of emesis induced by peroral administration of cisplatin in 6 ferrets at 0.001 mg/kg; format: functional; conditions: route oral
Mustela putorius furo [11] = assay: Inhibition of emesis induced by peroral administration of cisplatin in 6 ferrets at 0.003 mg/kg (p<0.05); format: functional; conditions: route oral
Mustela putorius furo [12] = assay: Inhibition of emesis induced by peroral administration of cisplatin in 6 ferrets at 0.01 mg/kg (p<0.005); format: functional; conditions: route oral
Mustela putorius furo [13] = assay: Inhibition of emesis induced by intravenous administration of cisplatin in 5 ferrets at 0.003 mg/kg; format: functional
Mustela putorius furo [14] = assay: Inhibition of emesis induced by intravenous administration of cisplatin in 5 ferrets at 0.03 mg/kg (p<0.005); format: functional
Mustela putorius furo [15] = assay: Inhibition of emesis induced by intravenous administration of cisplatin in 6 ferrets at 0.01 mg/kg (p<0.005); format: functional
Mustela putorius furo [16] = assay: Inhibition of emesis induced by intravenous administration of cisplatin in 6 ferrets at 0.1 mg/kg (p<0.005); format: functional
Mustela putorius furo [17] = assay: Inhibition of emesis induced by intravenous administration of cisplatin in 9 ferrets at 0.001 mg/kg; format: functional
Mustela putorius furo [18] = assay: Inhibition of emesis induced by peroral administration of cisplatin in 5 ferrets at 0.03 mg/kg (p<0.005); format: functional; conditions: route oral
Mustela putorius furo [19] = assay: Inhibition of emesis induced by peroral administration of cisplatin in 5 ferrets at 0.1 mg/kg (p<0.005); format: functional; conditions: route oral
Rattus norvegicus = assay: Potency to inhibit bradycardiac effect measured by Von Bezold-Jarisch assay in 8 anesthetized rats; format: functional; conditions: read-out: ID50 (the source's name)
Outline: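 Male Sprague-Dawley rats, 250–380 g, under urethane (1.5 g/kg ip), with cannulated trachea and femoral veins; heart rate recorded by ECG. Lowest consistent bradycardic dose of 2-methyl-5-HT titrated iv, then given every 12 min. Increasing iv doses given 5 min before each challenge, with saline vehicle group.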

## Cl.O=C1c2cccc3c2[C@H](CCC3)CN1[C@@H]1CN2CCC1CC2 [PALONOSETRON HYDROCHLORIDE]
[1]
  Ki: 0.0398 nM
Canis familiaris [2]
  No. of emetic episodes: 2.67
Canis familiaris [3]
  No. of emetic episodes: 0
Canis familiaris [4]
  No. of emetic episodes: 7.17
Canis familiaris [5]
  No. of emetic episodes: 4.33
Canis familiaris [6]
  No. of emetic episodes: 1.33
Canis familiaris [7]
  No. of emetic episodes: 12.83
Canis familiaris [8]
  No. of emetic episodes: 16.17
Canis familiaris [9]
  No. of emetic episodes: 4
Mustela putorius furo [10]
  No. of emetic episodes: 15.17
Mustela putorius furo [11]
  No. of emetic episodes: 7.17
Mustela putorius furo [12]
  No. of emetic episodes: 2.17
Mustela putorius furo [13]
  No. of emetic episodes: 0.6
Mustela putorius furo [14]
  No. of emetic episodes: 0
Mustela putorius furo [15]
  No. of emetic episodes: 0
Mustela putorius furo [16]
  No. of emetic episodes: 0.17
Mustela putorius furo [17]
  No. of emetic episodes: 9.67
Mustela putorius furo [18]
  No. of emetic episodes: 1.8
Mustela putorius furo [19]
  No. of emetic episodes: 0.8
Rattus norvegicus
  ED50: 0.02 µg/kg

Reference: ChEMBL document CHEMBL1126794, “2-(Quinuclidin-3-yl)pyrido[4,3-b]indol-1-ones and isoquinolin-1-ones. Potent conformationally restricted 5-HT3 receptor antagonists” (J Med Chem, 1993)
